Experimental data from different studies.
Compare with care: the assays were run in different laboratories. Values after ≈ are worked out from the molar mass of the structure shown.
Organism: Mycobacterium tuberculosis

Structure (SMILES) | effect on | technique | strain | time | endpoint | result
CCCCCCC#Cc1cncc(-c2nnc(SCc3ccc([N+](=O)[O-])o3)n2C2CC2)c1 | microbial growth | – | ERDMAN | – | IC50 | 48 nM
COC(=O)c1cc(-c2cccc(NC(=S)Nc3ccc(F)cc3F)c2)on1 | microbial growth | – | ATCC27294 H37RV | 7 days | MIC | 2 µg/mL (≈ 5.14 µM)
Cc1cn(-c2cc(C(=O)Nc3ccc(C)c(Nc4nccn4-c4cc(NC5CC5)ncn4)c3)cc(C(F)(F)F)c2)cn1 | microbial killing | – | H37RV | 5 days | MBC | 2.5 to 5 µM
CCCCCCC#Cc1cncc(-c2nnc(SCc3cc([N+](=O)[O-])cc([N+](=O)[O-])c3)n2C)c1 | microbial growth | – | ERDMAN | – | IC90 | 440 nM
COC(=O)c1cc(-c2cccc(NC(=S)Nc3ccccc3Cl)c2)on1 | microbial growth | – | ATCC27294 H37RV | 7 days | MIC | 2 µg/mL (≈ 5.16 µM)
CO[C@H]1/C=C/O[C@@]2(C)Oc3c(C)c(O)c4c(O)c(c(/C=N/N5CCN(C)CC5)c(O)c4c3C2=O)NC(=O)/C(C)=C\C=C\[C@H](C)[C@H](O)[C@@H](C)[C@@H](O)[C@@H](C)[C@H](OC(C)=O)[C@@H]1C | microbial growth | – | H37RV | – | MIC | 0.05 µg/mL (≈ 0.0608 µM)
O=[N+]([O-])c1cc2cc3ccc4oc([N+](=O)[O-])cc4c3cc2o1 | microbial killing | resazurin | H37RV | – | MBC | 0.5 µg/mL
CCCCCCC#Cc1cncc(-c2nnc(SCc3ccc(Cl)c(F)c3)n2C)c1 | microbial growth | – | ERDMAN | – | IC50 | 5400 nM
COC(=O)c1cc(-c2cccc(NC(=O)Nc3c(C)cccc3C)c2)on1 | microbial growth | – | ATCC27294 H37RV | 7 days | MIC | 64 µg/mL (≈ 175 µM)
CCCCCCC#Cc1cncc(-c2nnc(SCc3ccc(C#N)cc3)n2C)c1 | microbial growth | – | ERDMAN | – | IC90 | > 100000 nM
O=C(C[n+]1cn(Cc2cccc(Cn3c[n+](CC(=O)c4ccc([N+](=O)[O-])cc4)c4ccccc43)n2)c2ccccc21)c1ccc([N+](=O)[O-])cc1 | microbial killing | – | H37RV | 21 days | MBC | 50 µM
Cc1cc(C)nc(-n2nc(C)cc2NC(=O)c2ccc3c(c2)OCO3)n1 | microbial growth | – | H37RV | – | MIC50 | > 20 µM
NNC(=O)c1ccncc1 | microbial killing | – | H37RV | 7 days | MBC | 30.7 µg/mL
CCOC(=O)c1c(NC(=O)c2c(F)c(F)c(F)c(F)c2F)sc2c1CCN(CC)C2 | microbial growth | – | H37RV | – | MIC50 | 0.12 µM (≈ 0.0538 µg/mL)
CCCCCCC#Cc1cncc(-c2nnc(SCc3ccc([N+](=O)[O-])cc3)n2C)c1 | microbial growth | – | – | – | IC50 | 1300 nM
CCCCCCNC(=S)Nc1cccc(-c2cc(C(=O)OC)no2)c1 | microbial growth | – | ATCC27294 H37RV | 7 days | MIC | 2 µg/mL (≈ 5.53 µM)
[H]/N=C(/N)N[C@H]1[C@H](O)[C@@H](O)[C@H](O[C@@H]2O[C@@H](C)[C@](O)(C=O)[C@H]2O[C@@H]2O[C@@H](CO)[C@H](O)[C@@H](O)[C@@H]2NC)[C@@H](N/C(N)=N\[H])[C@@H]1O | microbial growth | – | H37RV | – | IC90 | 280 nM
